Experimental findings from ChEMBL document CHEMBL1156088, “Synthesis and biological activity of novel oxazolidinones” (2009) are described below.

≈ marks a conversion by molar mass, not a printed value.

Holding throughout (type): functional
In assay [1] the test system is Staphylococcus aureus. Put plainly: Antibacterial activity against methicillin-resistant Staphylococcus aureus 33 by NCCLS method. The essentials:
(§1)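 In vitro MIC determined by the NCCLS method against a panel of gram-positive bacteria. Ranbezolid and linezolid were run alongside as reference standards.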

Assay [2] has as its system Streptococcus pyogenes. The assay can be described thus: Antibacterial activity against Streptococcus pyogenes ATCC 19615 by NCCLS method. The essentials:
(§2)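 In vitro MIC determination by the NCCLS method against a panel of gram-positive bacteria. Two oxazolidinone reference standards were tested alongside.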

The subject of assay [3] is Enterococcus faecalis. Put plainly: Antibacterial activity against Enterococcus faecalis ATCC 29212 by NCCLS method. An outline of the steps:
as §2

Assay [4] has as its system Staphylococcus aureus. The assay can be described thus: Antibacterial activity against methicillin-resistant Staphylococcus aureus 562 by NCCLS method. The essentials:
as §1

Assay [5] deals with Enterococcus faecium. The assay can be described thus: Antibacterial activity against vancomycin-resistant Enterococcus faecium 6A by NCCLS method. The essentials:
as §1

Assay [6] has as its system Staphylococcus aureus. The assay can be described thus: Antibacterial activity against Staphylococcus aureus 15187 by NCCLS method. The essentials: as §2
Assay [7] deals with Staphylococcus aureus. The assay can be described thus: Antibacterial activity against Staphylococcus aureus ATCC 25923 by NCCLS method. The essentials: as §2
Assay [8] has as its system Streptococcus pneumoniae. Put plainly: Antibacterial activity against Streptococcus pneumoniae ATCC 6303 by NCCLS method. An outline of the steps:
as §2

`COC(=O)NC[C@H]1CN(c2ccc(N3CCN(Cc4ccc([N+](=O)[O-])o4)CC3)c(F)c2)C(=O)O1`: the minimal inhibitory concentration (MIC) is 8 µg/mL (≈ 16.8 µM) in assay [1]; 1 µg/mL (≈ 2.09 µM) in assay [2]; 8 µg/mL (≈ 16.8 µM) in assay [3]; 2 µg/mL (≈ 4.19 µM) in assay [4]; 8 µg/mL (≈ 16.8 µM) in assay [5]; 8 µg/mL (≈ 16.8 µM) in assay [6]. The minimum inhibitory concentration (MIC) in assay [7] came to 8 µg/mL (≈ 16.8 µM); in assay [8] it was 1 µg/mL (≈ 2.09 µM).
In the case of `O=C1O[C@@H](CN=C=S)CN1c1ccc(N2CCN(Cc3ccc([N+](=O)[O-])o3)CC2)c(F)c1`, the minimal inhibitory concentration (MIC) in assay [1], in assay [2], in assay [3], in assay [4], in assay [5] and in assay [6] was above 16 µg/mL in each case. Also, the MIC in assay [7] and in assay [8] was above 16 µg/mL throughout.
For the compound `O=C(NC[C@H]1CN(c2ccc(N3CCN(Cc4ccc([N+](=O)[O-])o4)CC3)c(F)c2)C(=O)O1)c1ccc([N+](=O)[O-])s1`, the MIC in assay [1], in assay [2], in assay [3], in assay [4], in assay [5] and in assay [6] was above 16 µg/mL each time. Further, the MIC in assay [7] and in assay [8] was above 16 µg/mL throughout.
As for `O=C(/C=C/c1ccc2c(c1)OCO2)NC[C@H]1CN(c2ccc(N3CCN(Cc4ccc([N+](=O)[O-])o4)CC3)c(F)c2)C(=O)O1`, the MIC in assay [1], in assay [2], in assay [3], in assay [4], in assay [5] and in assay [6] was above 16 µg/mL throughout. The minimal inhibitory concentration (MIC) in assay [7] and in assay [8] was above 16 µg/mL throughout.
For the compound `O=C(NC[C@H]1CN(c2ccc(N3CCN(Cc4ccc([N+](=O)[O-])o4)CC3)c(F)c2)C(=O)O1)C(Cl)Cl`, the MIC in assay [1], in assay [2], in assay [3], in assay [4], in assay [5] and in assay [6] was above 16 µg/mL in each case. In addition, the MIC in assay [7] and in assay [8] was above 16 µg/mL throughout.
Turning to `O=C(/C=C/c1ccc(F)cc1)NC[C@H]1CN(c2ccc(N3CCN(Cc4ccc([N+](=O)[O-])o4)CC3)c(F)c2)C(=O)O1`, the MIC in assay [1], in assay [2], in assay [3], in assay [4], in assay [5] and in assay [6] was above 16 µg/mL in each case. In addition, the minimal inhibitory concentration (MIC) in assay [7] and in assay [8] was above 16 µg/mL each time.
Turning to `CC(=O)NC[C@H]1CN(c2ccc(N3CCN(Cc4ccc([N+](=O)[O-])o4)CC3)c(F)c2)C(=O)O1` [RANBEZOLID], the MIC in assay [1] was 2 µg/mL (≈ 4.33 µM); in assay [2], 0.125 µg/mL (≈ 0.271 µM); in assay [3], 2 µg/mL (≈ 4.33 µM); in assay [4], 2 µg/mL (≈ 4.33 µM); in assay [5], 2 µg/mL (≈ 4.33 µM); in assay [7] it was 1 µg/mL (≈ 2.17 µM). In assay [8], this compound showed a minimum inhibitory concentration (MIC) of 0.125 µg/mL (≈ 0.271 µM).
For `COCC(=O)NC[C@H]1CN(c2ccc(N3CCN(Cc4ccc([N+](=O)[O-])o4)CC3)c(F)c2)C(=O)O1`, the MIC in assay [1], in assay [2], in assay [3], in assay [4], in assay [5] and in assay [6] was above 16 µg/mL throughout. Further, the minimal inhibitory concentration (MIC) in assay [7] and in assay [8] was above 16 µg/mL throughout.
Regarding `O=C(NC[C@H]1CN(c2ccc(N3CCN(Cc4ccc([N+](=O)[O-])o4)CC3)c(F)c2)C(=O)O1)c1ccc([N+](=O)[O-])o1`, the MIC in assay [1] was 2 µg/mL (≈ 3.58 µM); in assay [2], above 8 µg/mL; in assay [3], 4 µg/mL (≈ 7.16 µM); in assay [4] it was 1 µg/mL (≈ 1.79 µM); in assay [5], above 8 µg/mL; in assay [6], 2 µg/mL (≈ 3.58 µM). In addition, the MIC in assay [7] and in assay [8] was 8 µg/mL (≈ 14.3 µM) in each case.
Take `O=C(NC[C@H]1CN(c2ccc(N3CCN(Cc4ccc([N+](=O)[O-])o4)CC3)c(F)c2)C(=O)O1)c1cc2ccccc2o1`: the MIC in assay [1], in assay [2], in assay [3], in assay [4], in assay [5] and in assay [6] was above 16 µg/mL each time. Further, the MIC in assay [7] and in assay [8] was above 16 µg/mL throughout.
Consider `O=C1O[C@@H](CNc2ccon2)CN1c1ccc(N2CCN(Cc3ccc([N+](=O)[O-])o3)CC2)c(F)c1`, for which the MIC in assay [1] was found to be 2 µg/mL (≈ 4.11 µM); in assay [2] it was 1 µg/mL (≈ 2.06 µM); in assay [3], 2 µg/mL (≈ 4.11 µM); in assay [4], 2 µg/mL (≈ 4.11 µM); in assay [5], 2 µg/mL (≈ 4.11 µM); in assay [6], 2 µg/mL (≈ 4.11 µM). Also, the minimal inhibitory concentration (MIC) amounted to 2 µg/mL (≈ 4.11 µM) in assay [7] and 1 µg/mL (≈ 2.06 µM) in assay [8].
With `CC(Cl)C(=O)NC[C@H]1CN(c2ccc(N3CCN(Cc4ccc([N+](=O)[O-])o4)CC3)c(F)c2)C(=O)O1` (stereo not given in full), the MIC in assay [1], in assay [2], in assay [3], in assay [4], in assay [5] and in assay [6] was above 16 µg/mL throughout. For the same compound, the MIC in assay [7] and in assay [8] was above 16 µg/mL throughout.
Turning to `COC(=S)NC[C@H]1CN(c2ccc(N3CCN(Cc4ccc([N+](=O)[O-])o4)CC3)c(F)c2)C(=O)O1`, the minimal inhibitory concentration (MIC) in assay [1] worked out at 2 µg/mL (≈ 4.05 µM); in assay [2], 1 µg/mL (≈ 2.03 µM); in assay [3] it was 1 µg/mL (≈ 2.03 µM); in assay [4], 2 µg/mL (≈ 4.05 µM); in assay [5], 1 µg/mL (≈ 2.03 µM); in assay [6], 2 µg/mL (≈ 4.05 µM). Moreover, the MIC in assay [7] was found to be 2 µg/mL (≈ 4.05 µM); in assay [8] it was 0.5 µg/mL (≈ 1.01 µM).
With `O=C1O[C@@H](COc2ccon2)CN1c1ccc(N2CCN(Cc3ccc([N+](=O)[O-])o3)CC2)c(F)c1`, the MIC in assay [1], in assay [2], in assay [3], in assay [4], in assay [5] and in assay [6] was above 16 µg/mL each time. Moreover, the MIC in assay [7] and in assay [8] was above 16 µg/mL each time.
For the compound `CN(C)C(=S)NC[C@H]1CN(c2ccc(N3CCN(Cc4ccc([N+](=O)[O-])o4)CC3)c(F)c2)C(=O)O1`, the MIC in assay [1], in assay [2], in assay [3], in assay [4], in assay [5] and in assay [6] was above 16 µg/mL each time. Further, the MIC in assay [7] and in assay [8] was above 16 µg/mL each time.
For `O=CNC[C@H]1CN(c2ccc(N3CCN(Cc4ccc([N+](=O)[O-])o4)CC3)c(F)c2)C(=O)O1`, the MIC in assay [1] is 2 µg/mL (≈ 4.47 µM); in assay [2] it was 0.5 µg/mL (≈ 1.12 µM); in assay [3], 2 µg/mL (≈ 4.47 µM); in assay [4] it was 2 µg/mL (≈ 4.47 µM); in assay [5], 4 µg/mL (≈ 8.94 µM); in assay [6] it was 2 µg/mL (≈ 4.47 µM). Further, the MIC in assay [7] was determined as 4 µg/mL (≈ 8.94 µM); in assay [8], 1 µg/mL (≈ 2.24 µM).
As for `O=C(NC[C@H]1CN(c2ccc(N3CCN(Cc4ccc([N+](=O)[O-])o4)CC3)c(F)c2)C(=O)O1)C(F)F`, the minimal inhibitory concentration (MIC) in assay [1] amounted to 2 µg/mL (≈ 4.02 µM); in assay [2], 0.5 µg/mL (≈ 1.01 µM); in assay [3] it was 2 µg/mL (≈ 4.02 µM); in assay [4] it was 2 µg/mL (≈ 4.02 µM); in assay [5], 2 µg/mL (≈ 4.02 µM); in assay [6], 1 µg/mL (≈ 2.01 µM). Besides, the minimal inhibitory concentration (MIC) in assay [7] stood at 2 µg/mL (≈ 4.02 µM); in assay [8], 0.5 µg/mL (≈ 1.01 µM).
Take `O=C(CF)NC[C@H]1CN(c2ccc(N3CCN(Cc4ccc([N+](=O)[O-])o4)CC3)c(F)c2)C(=O)O1`: the MIC came out at 4 µg/mL (≈ 8.34 µM) in assay [1]; 0.5 µg/mL (≈ 1.04 µM) in assay [2]; 4 µg/mL (≈ 8.34 µM) in assay [3]; 2 µg/mL (≈ 4.17 µM) in assay [4]; 4 µg/mL (≈ 8.34 µM) in assay [5]; 2 µg/mL (≈ 4.17 µM) in assay [6]. Besides, the MIC in assay [7] is 4 µg/mL (≈ 8.34 µM); in assay [8], 1 µg/mL (≈ 2.09 µM).
Turning to `CSC(=S)NC[C@H]1CN(c2ccc(N3CCN(Cc4ccc([N+](=O)[O-])o4)CC3)c(F)c2)C(=O)O1`, the MIC in assay [1], in assay [2], in assay [3], in assay [4], in assay [5] and in assay [6] was above 16 µg/mL throughout. Further, the minimal inhibitory concentration (MIC) in assay [7] and in assay [8] was above 16 µg/mL in each case.
As for `CC(=S)NC[C@H]1CN(c2ccc(N3CCN(Cc4ccc([N+](=O)[O-])o4)CC3)c(F)c2)C(=O)O1`, the MIC in assay [1] was 1 µg/mL (≈ 2.09 µM); in assay [2], 0.5 µg/mL (≈ 1.05 µM); in assay [3], 1 µg/mL (≈ 2.09 µM); in assay [4] it was 1 µg/mL (≈ 2.09 µM); in assay [5] it was 1 µg/mL (≈ 2.09 µM); in assay [6] it was 1 µg/mL (≈ 2.09 µM). For the same compound, the minimal inhibitory concentration (MIC) stood at 1 µg/mL (≈ 2.09 µM) in assay [7] and 0.25 µg/mL (≈ 0.524 µM) in assay [8].
Turning to `NC[C@H]1CN(c2ccc(N3CCN(Cc4ccc([N+](=O)[O-])o4)CC3)c(F)c2)C(=O)O1`, the minimum inhibitory concentration (MIC) in assay [1], in assay [2], in assay [3], in assay [4], in assay [5] and in assay [6] was above 16 µg/mL in each case. For the same compound, the MIC in assay [7] and in assay [8] was above 16 µg/mL each time.
For `CC(=O)NC[C@H]1CN(c2ccc(N3CCOCC3)c(F)c2)C(=O)O1` [LINEZOLID], the MIC in assay [2] and in assay [5] was 2 µg/mL (≈ 5.93 µM) throughout.
On to `O=C1O[C@@H](CO)CN1c1ccc(N2CCN(Cc3ccc([N+](=O)[O-])o3)CC2)c(F)c1`, for which the minimal inhibitory concentration (MIC) in assay [1], in assay [2], in assay [3], in assay [4], in assay [5] and in assay [6] was above 16 µg/mL each time. The minimum inhibitory concentration (MIC) in assay [7] and in assay [8] was above 16 µg/mL in each case.
For `NC(=S)NC[C@H]1CN(c2ccc(N3CCN(Cc4ccc([N+](=O)[O-])o4)CC3)c(F)c2)C(=O)O1`, the minimum inhibitory concentration (MIC) in assay [1] was found to be 1 µg/mL (≈ 2.09 µM); in assay [2], 0.25 µg/mL (≈ 0.522 µM); in assay [3], 0.5 µg/mL (≈ 1.04 µM); in assay [4] it was 1 µg/mL (≈ 2.09 µM); in assay [5] it was 1 µg/mL (≈ 2.09 µM); in assay [6], 1 µg/mL (≈ 2.09 µM). Further, the MIC in assay [7] was 1 µg/mL (≈ 2.09 µM); in assay [8] it was below 0.06 µg/mL.

As usually defined, the MIC is the smallest concentration in the dilution series that meets the test's criterion for growth inhibition. High values mean weaker potency, low ones greater potency.
